This sample holds only a part of the variants without activity.
B1: tRNA (parent)
chain: GUUCCGUUGGCGUAAUGGUAACGCGUCUCCCUCCUAAGGAGAAGACUGCGGGUUCGAGUCCCGUACGGAACG

Variants of: B1
Assay: yeast fitness relative to wild type (ratio to wild type); higher = fitter; tRNA-Arg(CCU), competitive growth, 37 C, YPD
Procedure, shortened: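 Gene amplicons from the start population and from each of six end populations were read by 100-nucleotide paired-end sequencing. Those end populations came from pooled Saccharomyces cerevisiae strains carrying tRNA-Arg(CCU) gene variants at the native locus, competed in YPD at 37°C for 24 hours. Fitness relative to wild type was worked out from changes in genotype frequencies. Genotypes needed ≥ 100 starting reads, and estimates < 0.5 were set to 0.5.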

Row | Variant | yeast fitness
1 | U7A C29G A70C | ≤ 0.5
2 | U7A G10C C30G A36U | ≤ 0.5
3 | U7A A14C C30A A36G C62U G63A A70U | ≤ 0.5
4 | U7A G63A | 0.668
5 | U7C A21U C24A C62U U64C | 0.661
6 | U7A U8C G9A C33U | ≤ 0.5
7 | G6U G18C C49G | ≤ 0.5
8 | U7C A42G U54C | 0.549
9 | G6C U47A | 0.818
10 | U7A G9A U13A | 0.6
11 | U7A C34G A70U | ≤ 0.5
12 | G6U | 0.918
13 | U7A C46G C66G | 0.547
14 | U7A U28G C30A G52A | 0.595
15 | U7A U47A C55G G68A | ≤ 0.5
16 | U7A C11U G17C C30G A37C G48C G51A | ≤ 0.5
17 | U7C A14G C29U C31U C33U C55U | ≤ 0.5
18 | U7A U19A C29A G68C | ≤ 0.5
19 | G6U G68C | 0.794
20 | U7A C46A C66A | ≤ 0.5
21 | U7A A20G A40U | ≤ 0.5
22 | U7A U54A | 0.506
23 | U7A G17A A45C U47A G50A | ≤ 0.5
24 | U7A G58A | 0.635

Row | Variant | yeast fitness
25 | G6C U35A G44C | 0.569
26 | U7A A20C U26A | ≤ 0.5
27 | U7A C31U C34G | ≤ 0.5
28 | U7A G38A A42U G51A U53G C60G | ≤ 0.5
29 | U7A U8C G17A C27G C29U U32C A43C G52A | ≤ 0.5
30 | U7A C29G | ≤ 0.5
31 | G6C U32A G41A C46U | ≤ 0.5
32 | U7A C22U | 0.798
33 | U7C A21C C27U | ≤ 0.5
34 | U7C A21C C34A U35G G44C C61G | ≤ 0.5
35 | U7C A36G A43U C62G | 0.603
36 | G6U C62U | 0.831
37 | U7A A15U G63A G67A | ≤ 0.5
38 | U7A A20C A21G G23A A70U | ≤ 0.5
39 | U7A G10A C55U C61G A65G G68A | ≤ 0.5
40 | U7A G10C C22U C27G | 0.577
41 | U7A C34U C49A | ≤ 0.5
42 | U7A A21C C31G | ≤ 0.5
43 | U7A C31U A40U G67C | ≤ 0.5
44 | U7A C29G A36C C62A | ≤ 0.5
45 | U7A G51A G52A A70G | ≤ 0.5
46 | U7A U32A C61G | ≤ 0.5
47 | U7A C27U A69C | 0.649
48 | U7C A14C A65C | 0.533

Row | Variant | yeast fitness
49 | U7A C11U A36U G58C | ≤ 0.5
50 | U7A C22G C30U A37G | ≤ 0.5
51 | U7A G23C C46G G51C U53A | ≤ 0.5
52 | U7C A43U C49G | ≤ 0.5
53 | U7A G10A C30A A43C C66U | 0.553
54 | U7A G18A | 0.689
55 | U7C A37U | 0.625
56 | U7A U19A A69C | 0.502
57 | G6U A40G C61A U64C | ≤ 0.5
58 | U7A A15C C27A C61G | ≤ 0.5
59 | U7A C34G | 0.543
60 | U7A C34A G56C A65G | ≤ 0.5
61 | U7A C27U C29U | ≤ 0.5
62 | U7A A14U A20C U28C C46U G58A | ≤ 0.5
63 | G6U A40G C49A C61G | ≤ 0.5
64 | G6C U64A | 0.853
65 | U7C A40G G52A A65C | ≤ 0.5
66 | U7A A36C G56A | ≤ 0.5
67 | U7A U16C | 0.751
68 | U7C A20U C34G A36C C55U A65U | ≤ 0.5
69 | U7A C34A G56C | 0.541
70 | U7C A21G G41C U53C U64A | ≤ 0.5
71 | U7A A15C C27A U47C G58C | ≤ 0.5
72 | U7A U64C | 0.829

Row | Variant | yeast fitness
73 | U7C A15G C27U C29U | ≤ 0.5
74 | U7A G9C G17C G48A G68C | ≤ 0.5
75 | U7A C11U U16A G25A | ≤ 0.5
76 | U7A G44A | 0.755
77 | U7A G44C | 0.718
78 | U7A C29U C62U | ≤ 0.5
79 | U7A A21C C29U A37G C55U A70U | 0.55
80 | U7A U8A C11G G56A A69U | 0.548
81 | U7C A14G G17A A69U | 0.553
82 | U7A G9C A40C U47C | ≤ 0.5
83 | U7A C34U C66G | ≤ 0.5
84 | U7C A36G A57U | 0.566
85 | U7A C60A | 0.577
86 | U7A C46G A70U | 0.642
87 | U7A G52A A69C | ≤ 0.5
88 | U7A A21G C61G C66G | ≤ 0.5
89 | U7A G41A | 0.634
90 | U7C A36U C49G | 0.744
91 | U7A C11G C29U | 0.555
92 | U7A G23A C55A C61A | ≤ 0.5
93 | U7A C27U U28C | ≤ 0.5
94 | U7A G44C C61A C62U C66U | ≤ 0.5
95 | U7A A21G U28A C29U G58A | 0.598
96 | U7A U35C A42G C60U | 0.561

Row | Variant | yeast fitness
97 | U7A G12C A57C | ≤ 0.5
98 | U7A C33U A42C U64C A70G | ≤ 0.5
99 | U7A C34A G56C G68C | ≤ 0.5
100 | G6C U53C | 0.865
101 | U7A U16C G17A C34G A45C G52C | ≤ 0.5
102 | U7A C24G C55G | ≤ 0.5
103 | U7A C49U A65C | 0.711
104 | U7A G25A C31U | 0.568
105 | U7A G17C G51A | ≤ 0.5
106 | U7C A20G C61U | 0.587
107 | U7A A69U | 0.759
108 | U7C A20G A37C C60G A65U A70C | ≤ 0.5
109 | U7A G17A U59A | ≤ 0.5
110 | U7C A15C | 0.639
111 | U7A A20C A21G G23A G56A | ≤ 0.5
112 | U7C A42G | 0.716
113 | G6C U59A C60U | ≤ 0.5
114 | U7A A36U C60A U64C | ≤ 0.5
115 | U7A A36C G51C | ≤ 0.5
116 | U7A C29G G50A U64C | ≤ 0.5
117 | U7C A37G C55A G58C | ≤ 0.5
118 | U7A C27G C34U | ≤ 0.5
119 | U7A C49A A69C | ≤ 0.5
120 | U7A G25C C27G C31U A45U C62U U64C | ≤ 0.5

Row | Variant | yeast fitness
121 | U7A A15U G67A | ≤ 0.5
122 | U7A C33A A45C | 0.54
123 | U7A G9C C24A A43U G52A C60G A69U A70C | ≤ 0.5
124 | U7A C55U | 0.555
125 | U7A C55A | 0.571
126 | U7A A37U G50A U53C C62A A69U | ≤ 0.5
127 | U7A A42G G68C | ≤ 0.5
128 | G6C U28C C30A G39A | ≤ 0.5
129 | U7A C22U C66G G68C | ≤ 0.5
130 | U7C A37C C61G | ≤ 0.5
131 | U7C A37C A40C A45U A57C | 0.573
132 | U7A G10C C27G U32A | ≤ 0.5
133 | U7A G10C C31G G67U | ≤ 0.5
134 | U7A U8G C30G C66U | ≤ 0.5
135 | U7A A21C A36G G68C | ≤ 0.5
136 | U7A U53A | ≤ 0.5
137 | G6C U35A A43U C62U G68C | ≤ 0.5
138 | U7A C29U C31A A65C | 0.655
139 | U7A A14C A20G C66G | ≤ 0.5
140 | U7A A14G U28G C30U | ≤ 0.5
141 | U7A C66U | 0.762
142 | U7A G9C A40C | 0.623
143 | U7A G9C U13C G58C A65C A69G | ≤ 0.5
144 | G6C U53A C60A | ≤ 0.5

Row | Variant | yeast fitness
145 | U7A A20G G23A U26G A65G C66G | ≤ 0.5
146 | U7A C22G C30U A37G A70G | 0.563
147 | U7A A20C G58A G63A | ≤ 0.5
148 | U7A C27A | 0.665
149 | U7A C27U | 0.666
150 | U7A C30U C46U C55G | ≤ 0.5
151 | U7A C34U A65G C66G | ≤ 0.5
152 | U7A A21C C33A A45U | 0.616
153 | U7A C11U C30U U59A A69C | ≤ 0.5
154 | U7A G10A A20C C29A C55G G63C | ≤ 0.5
155 | U7A U19C A43G C60G | ≤ 0.5
156 | U7A A65U | 0.996
157 | U7A G51A G52A | 0.536
158 | G6U U32A G56C | ≤ 0.5
159 | U7A G9C G17C C61U C62G A65C | ≤ 0.5
160 | U7A C22G C30U A37G C55A | ≤ 0.5
161 | U7A A14C G25A C30G C49U | 0.557
162 | U7A U53A A69C | 0.545
163 | U7A C31U A40U | ≤ 0.5
164 | U7C A43C C49A G56A | ≤ 0.5
165 | U7A A20G C34A G44A C46U A70C | ≤ 0.5
166 | U7A C30U G39A A40G G67A | ≤ 0.5
167 | U7A C61U | 0.66
